We go through seven molecules from ChEMBL document CHEMBL1124857, “A radiotracer for mapping cholinergic neurons of the brain” (1990).

The species entered for test [1] is Mus musculus. Nature of the test: Percentage dose injected in the whole brain of mouse was determined. In kind it is functional. The procedure, abridged:
(§1)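 Female CD-1 mice (18–27 g; n = 4 or 5 per tracer) were given the tracer by tail-vein injection under ether anesthesia. Doses were 7.2–10.8 μCi of the 125I-labeled tracer or 5.0 μCi of the 3H-labeled tracer. Mice were killed 4 h later. Tissues were excised, weighed, and counted by gamma or liquid-scintillation counting. Values are % injected dose/g, or % dose in whole brain, normalized to a 25 g mouse.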

Test [2] has as its system Mus musculus. Put plainly: Evaluated for the radiotracer concentration in cerebellum of mouse brain, 4 hr after intravenous injection. It counts as functional, organism-based. The procedure, abridged:
as §1

Test [3] deals with Mus musculus. Put plainly: Evaluated for the radiotracer concentration in cerebral cortex of mouse brain, 4 hr after intravenous injection. In kind it is functional, organism-based. The method in brief:
as §1

In test [4] the test system is Mus musculus. Put plainly: Evaluated for the radiotracer concentration in striatum of mouse brain, 4 hr after intravenous injection. In kind it is functional, organism-based. The method in brief:
as §1

Where [5] appears, read: tested as the 125I-labelled form.

As to `OC1Cc2cccc([125I])c2CC1N1CCC(c2ccccc2)CC1` (racemic), the Dose in test [1] is listed as 0.56%.
On the same count and under the same terms, to `O[C@H]1Cc2cccc([125I])c2C[C@@H]1N1CCC(c2ccccc2)CC1` belongs 0.06%.
Take `OC1Cc2cccc(I)c2CC1N1CCC(c2ccccc2)CC1` (racemic): the values for the Dose/g in test [2] (setting [5]), in test [3] (setting [5]) and in test [4] (setting [5]) were 0.2%, 1.17% and 3.29%, respectively.
With `O[C@@H]1Cc2cccc(I)c2C[C@H]1N1CCC(c2ccccc2)CC1`, the Dose/g in test [2] came out at 0.23%; in test [3], 2.56%; in test [4], 6.26%. The Dose in test [1] amounted to 1.03%.
In test [1], `[3H]OC1CCCCC1N1CCC(c2ccccc2)CC1` (stereo unspecified) returned a Dose of 0.24%.
Turning to `OC1CCCCC1N1CCC(c2ccccc2)CC1` (stereo unspecified), the figures for the Dose/g in test [2] (tested as the 3H-labelled form), in test [3] (tested as the 3H-labelled form) and in test [4] (tested as the 3H-labelled form) were 0.1%, 0.42% and 0.4%, respectively.
In the case of `O[C@H]1Cc2cccc(I)c2C[C@@H]1N1CCC(c2ccccc2)CC1`, the Dose/g is 0.06% in test [2] (setting [5]), 0.12% in test [3] (setting [5]) and 0.26% in test [4] (setting [5]).
